Assay results: ChEMBL document CHEMBL4680097 (J Med Chem, 2016)
Activity calls are given as the source filed them. The rule behind the calls is not given here.

Experiments:
HCT-116 = assay: Growth inhibition of human HCT-116 cells incubated for 96 hrs by MTS assay; type: functional
[1] = tested on: Panel NCI-60 (60 carcinoma cell lines); assay: Growth inhibition of human NCI-60 cells assessed as cell growth at 10 uM; type: functional; details: read-out: Activity
Outline: (§1)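 NCI-60 human tumour cell line panel; initial single-dose screen at 10 μM, growth inhibition reported per cell line.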

[2] = biological target: T1, Histone deacetylase (Homo sapiens) (UniProt Q13547+O15379+Q9UBN7+Q92769+Q9UQL6+Q8WUI4+Q9BY41+Q96DB2+P56524+Q9UKV0+Q969S8); assay: Inhibition of HDAC in human HCT-116 cells assessed increase in global histone H3 lysine 9 acetylation at 10 nM incubated for 24 hrs by Western blot analysis; type: cell-based
Outline: (§2)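 HCT116 cells exposed 24 h at 10 nM, 100 nM or 1 μM; global histone H3 lysine 9 acetylation detected by Western blot.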

Histone deacetylase 1 [3] = biological target: T2, Histone deacetylase 1 (Homo sapiens, UniProt Q13547); assay: Inhibition of recombinant HDAC1 (unknown origin) at 1 uM incubated for 15 mins before substrate addition and measured after 30 to 45 mins by HDAC-Glo substrate
Outline: (§3)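 HDAC isoforms captured from HeLa cell lysate with plate-bound isoform-specific antibodies (lysate 100 µg/mL for HDAC1/2, 1 mg/mL for HDAC3/6); inhibitor in DMSO preincubated 15 min at room temperature, then HDAC-Glo substrate/developer 30–45 min; luminescence, background-corrected against no-antibody wells; % activity vs DMSO control; at least two independent trials, mean ± standard error. Concentrations are final.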

Histone deacetylase 2 [4] = biological target: T3, Histone deacetylase 2 (Homo sapiens, UniProt Q92769); assay: Inhibition of recombinant HDAC2 (unknown origin) at 1 uM incubated for 15 mins before substrate addition and measured after 30 to 45 mins by HDAC-Glo substrate; outline: as §3
Histone deacetylase 3 [5] = biological target: T4, Histone deacetylase 3 (Homo sapiens, UniProt O15379); assay: Inhibition of recombinant HDAC3 (unknown origin) at 1 uM incubated for 15 mins before substrate addition and measured after 30 to 45 mins by HDAC-Glo substrate; outline: as §3
[6] = tested on: Panel NCI-60 (60 carcinoma cell lines); assay: Growth inhibition of human NCI-60 cells at 10 uM; type: functional; details: read-out: GI; outline: as §1
[7] = biological target: T1, Histone deacetylase (Homo sapiens); assay: Inhibition of HDAC in human HCT-116 cells assessed increase in global histone H3 lysine 9 acetylation at 100 nM incubated for 24 hrs by Western blot analysis; type: cell-based; outline: as §2
Histone deacetylase 1 [8] = biological target: T2, Histone deacetylase 1; assay: Inhibition of recombinant HDAC1 (unknown origin) at 2 uM incubated for 15 mins before substrate addition and measured after 30 to 45 mins by HDAC-Glo substrate; outline: as §3
Histone deacetylase 2 [9] = biological target: T3, Histone deacetylase 2; assay: Inhibition of recombinant HDAC2 (unknown origin) at 2 uM incubated for 15 mins before substrate addition and measured after 30 to 45 mins by HDAC-Glo substrate; outline: as §3
Histone deacetylase 3 [10] = biological target: T4, Histone deacetylase 3; assay: Inhibition of recombinant HDAC3 (unknown origin) at 2 uM incubated for 15 mins before substrate addition and measured after 30 to 45 mins by HDAC-Glo substrate; outline: as §3
Histone deacetylase 1 [11] = biological target: T2, Histone deacetylase 1; assay: Inhibition of recombinant HDAC1 (unknown origin) at 250 nM incubated for 15 mins before substrate addition and measured after 30 to 45 mins by HDAC-Glo substrate; outline: as §3
Histone deacetylase 2 [12] = biological target: T3, Histone deacetylase 2; assay: Inhibition of recombinant HDAC2 (unknown origin) at 250 nM incubated for 15 mins before substrate addition and measured after 30 to 45 mins by HDAC-Glo substrate; outline: as §3
Histone deacetylase 3 [13] = biological target: T4, Histone deacetylase 3; assay: Inhibition of recombinant HDAC3 (unknown origin) at 250 nM incubated for 15 mins before substrate addition and measured after 30 to 45 mins by HDAC-Glo substrate; outline: as §3
Histone deacetylase 1 [14] = biological target: T2, Histone deacetylase 1; assay: Inhibition of recombinant HDAC1 (unknown origin) incubated for 15 mins before substrate addition and measured after 30 to 45 mins by HDAC-Glo substrate; outline: as §3
Histone deacetylase 2 [15] = biological target: T3, Histone deacetylase 2; assay: Inhibition of recombinant HDAC2 (unknown origin)incubated for 15 mins before substrate addition and measured after 30 to 45 mins by HDAC-Glo substrate; outline: as §3
Histone deacetylase 3 [16] = biological target: T4, Histone deacetylase 3; assay: Inhibition of recombinant HDAC3 (unknown origin)incubated for 15 mins before substrate addition and measured after 30 to 45 mins by HDAC-Glo substrate; outline: as §3
Homo sapiens [17] = organism: Homo sapiens; assay: Selectivity index, ratio of IC50 for recombinant HDAC6 (unknown origin) to IC50 for recombinant HDAC1 (unknown origin)
Homo sapiens [18] = organism: Homo sapiens; assay: Selectivity index, ratio of IC50 for recombinant HDAC6 (unknown origin) to IC50 for recombinant HDAC2 (unknown origin)
Homo sapiens [19] = organism: Homo sapiens; assay: Selectivity index, ratio of IC50 for recombinant HDAC6 (unknown origin) to IC50 for recombinant HDAC3 (unknown origin)

T4 sequence (O15379 whole entry): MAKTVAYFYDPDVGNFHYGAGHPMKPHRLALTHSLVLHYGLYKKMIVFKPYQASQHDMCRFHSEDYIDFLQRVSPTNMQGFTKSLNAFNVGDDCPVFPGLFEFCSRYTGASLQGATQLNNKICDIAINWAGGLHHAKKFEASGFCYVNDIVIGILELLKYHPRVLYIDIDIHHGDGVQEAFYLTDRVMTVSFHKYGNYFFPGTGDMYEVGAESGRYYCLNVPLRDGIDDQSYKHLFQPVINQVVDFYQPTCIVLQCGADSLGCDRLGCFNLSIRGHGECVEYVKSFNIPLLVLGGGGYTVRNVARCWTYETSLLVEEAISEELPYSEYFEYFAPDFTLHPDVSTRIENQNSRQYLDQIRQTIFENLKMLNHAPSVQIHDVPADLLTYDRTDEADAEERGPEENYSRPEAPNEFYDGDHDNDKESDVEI
T2 sequence (Q13547 whole entry, canonical isoform): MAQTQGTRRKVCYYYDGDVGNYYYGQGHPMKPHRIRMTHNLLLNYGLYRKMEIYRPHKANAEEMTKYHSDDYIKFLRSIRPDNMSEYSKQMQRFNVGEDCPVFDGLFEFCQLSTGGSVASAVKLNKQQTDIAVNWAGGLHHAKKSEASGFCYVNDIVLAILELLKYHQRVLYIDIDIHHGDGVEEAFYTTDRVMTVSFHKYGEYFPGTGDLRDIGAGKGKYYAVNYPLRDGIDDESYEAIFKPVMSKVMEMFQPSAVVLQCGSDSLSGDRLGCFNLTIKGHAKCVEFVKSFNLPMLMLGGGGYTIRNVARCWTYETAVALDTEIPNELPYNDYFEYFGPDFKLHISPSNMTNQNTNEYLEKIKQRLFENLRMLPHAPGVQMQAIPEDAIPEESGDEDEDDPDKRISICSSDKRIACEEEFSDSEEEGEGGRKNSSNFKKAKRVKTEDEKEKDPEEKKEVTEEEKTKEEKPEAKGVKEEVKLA
T3 sequence (Q92769 whole entry): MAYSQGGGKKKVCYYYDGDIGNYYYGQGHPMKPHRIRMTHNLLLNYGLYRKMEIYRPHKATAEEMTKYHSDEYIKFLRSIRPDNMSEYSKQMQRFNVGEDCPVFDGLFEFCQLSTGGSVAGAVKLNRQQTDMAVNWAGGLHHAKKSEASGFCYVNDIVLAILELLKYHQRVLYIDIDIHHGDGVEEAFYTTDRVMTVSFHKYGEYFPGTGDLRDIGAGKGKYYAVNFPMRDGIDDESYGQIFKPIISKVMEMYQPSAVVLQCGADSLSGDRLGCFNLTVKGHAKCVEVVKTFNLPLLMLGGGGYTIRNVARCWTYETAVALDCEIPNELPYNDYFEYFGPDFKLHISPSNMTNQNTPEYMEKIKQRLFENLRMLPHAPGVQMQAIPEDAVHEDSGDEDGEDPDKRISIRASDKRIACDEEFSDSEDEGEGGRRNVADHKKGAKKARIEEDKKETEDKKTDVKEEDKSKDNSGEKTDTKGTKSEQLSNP

| SMILES | GI50 (HCT-116) [nM] | Increase in histone H3K9 acetylation (qualitative call) [2] | inhibition [7] | inhibition (Histone deacetylase 1 [11]) | inhibition (Histone deacetylase 2 [12]) | inhibition (Histone deacetylase 3 [13]) | growth at 10 µM [1] [%] | inhibition of growth at 10 µM [6] [%] | further results |
| --- | --- | --- | --- | --- | --- | --- | --- | --- | --- |
| CCCCCCCC(=O)SCC/C=C/[C@@H]1CC(=O)NCc2cccc(n2)CN(Cc2ccc(OC)cc2)CC(=O)N[C@@H](C(C)C)C(=O)O1 | 4250 | Active |  | inactive | inactive | inactive | 5.41 |  |  |
| CCCCCCCC(=O)SCC/C=C/[C@@H]1CC(=O)NCc2cccc(n2)CN(Cc2cccc3ccccc23)CC(=O)N[C@@H](C(C)C)C(=O)O1 | > 5000 |  | inactive |  |  |  | 34.9 |  | inhibition (Histone deacetylase 1 [8]): Active; inhibition (Histone deacetylase 2 [9]): Active; inhibition (Histone deacetylase 3 [10]): Active |
| CCCCCCCC(=O)SCC/C=C/[C@@H]1CC(=O)NCc2cccc(n2)CN(Cc2ccccc2)CC(=O)N[C@@H](C(C)C)C(=O)O1 | > 5000 | Active |  | inactive | inactive | inactive | -4.39 |  |  |
| CCCCCCCC(=O)SCC/C=C/[C@@H]1CC(=O)NCc2nc(cs2)C2=N[C@@](C)(CS2)C(=O)N[C@@H](C(C)C)C(=O)O1 [LARGAZOLE] | 65 | Active |  |  |  |  |  | 60 | IC50 (Histone deacetylase 1 [14]): 61 nM; IC50 (Histone deacetylase 2 [15]): 64 nM |

More lines, main results first:

| GI50 (HCT-116) [nM] | Increase in histone H3K9 acetylation (qualitative call) [2] | inhibition [7] | inhibition (Histone deacetylase 1 [11]) | inhibition (Histone deacetylase 2 [12]) | inhibition (Histone deacetylase 3 [13]) | SMILES | growth at 10 µM [1] [%] | inhibition of growth at 10 µM [6] [%] | further results |
| --- | --- | --- | --- | --- | --- | --- | --- | --- | --- |
| 3200 | Active |  |  |  |  | CCCCCCCC(=O)SCC/C=C/[C@@H]1CC(=O)NCc2cccc(n2)CN(Cc2ccc(C(F)(F)F)cc2)CC(=O)N[C@@H](C(C)C)C(=O)O1 | 0.43 |  | inhibition (Histone deacetylase 1 [3]): inactive; inhibition (Histone deacetylase 2 [4]): inactive; inhibition (Histone deacetylase 3 [5]): inactive |
| 750 |  | Active |  |  |  | CCCCCCCC(=O)SCC/C=C/[C@@H]1CC(=O)NCCOCCOCC(=O)N[C@@H](C(C)C)C(=O)O1 | 38.6 | 60 | inhibition (Histone deacetylase 1 [8]): Active; inhibition (Histone deacetylase 2 [9]): Active; inhibition (Histone deacetylase 3 [10]): Active |
| 75 | Active |  | Active | Active | Active | CCCCCCCC(=O)SCC/C=C/[C@@H]1CC(=O)NCc2cccc(n2)-c2cccc(n2)C(=O)N[C@@H](C(C)C)C(=O)O1 | -16.2 |  | IC50 (Histone deacetylase 1 [14]): 21 nM; IC50 (Histone deacetylase 2 [15]): 28 nM; IC50 (Histone deacetylase 3 [16]): 27 nM; Ratio IC50 (Homo sapiens [17]): 619; Ratio IC50 (Homo sapiens [18]): 464; Ratio IC50 (Homo sapiens [19]): 481 |
| 800 |  | Active |  |  |  | CCCCCCCC(=O)SCC/C=C/[C@@H]1CC(=O)NCc2cccc(n2)CN(C)CC(=O)N[C@@H](C(C)C)C(=O)O1 | 40.8 | 60 |  |
| 2670 | Active |  | inactive | inactive | inactive | CCCCCCCC(=O)SCC/C=C/[C@@H]1CC(=O)NCc2cccc(n2)CN(Cc2ccc(Cl)cc2)CC(=O)N[C@@H](C(C)C)C(=O)O1 | 1.42 |  |  |
